# Bioassay records from PubChem BioAssay.
# A selection: hits, their analogues and other compounds. The true share with any hit is near 0.77%.
# hIAP block = human IAP inhibition; P09923; purified IAP, CDP-Star luminescence, 30 min; inhibition, % at 10 µM; actives 0.12% (n = 330,000); AID 2544;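 active means inhibition reaching a set limit with compound at 10 µM in the primary screen, cut at about 35% in these data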;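 further: plate controls were DMSO wells with enzyme for no effect and no-enzyme buffer wells for full effect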
# Target sequence (P09923 whole entry, looked up): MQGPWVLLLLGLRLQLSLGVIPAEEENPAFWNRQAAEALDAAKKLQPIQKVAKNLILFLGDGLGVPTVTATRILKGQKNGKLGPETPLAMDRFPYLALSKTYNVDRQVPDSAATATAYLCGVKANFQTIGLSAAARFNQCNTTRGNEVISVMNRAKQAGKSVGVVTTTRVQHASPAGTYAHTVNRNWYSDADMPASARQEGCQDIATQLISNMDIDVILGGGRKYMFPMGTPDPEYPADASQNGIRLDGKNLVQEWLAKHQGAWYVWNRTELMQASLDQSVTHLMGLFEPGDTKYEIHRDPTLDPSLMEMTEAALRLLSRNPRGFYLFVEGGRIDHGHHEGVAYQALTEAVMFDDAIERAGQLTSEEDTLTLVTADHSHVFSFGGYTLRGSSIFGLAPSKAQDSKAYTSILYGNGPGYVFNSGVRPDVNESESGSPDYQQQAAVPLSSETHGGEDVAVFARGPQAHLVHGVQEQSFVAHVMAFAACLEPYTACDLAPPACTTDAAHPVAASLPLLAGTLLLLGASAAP
# bIAP act = intestinal alkaline phosphatase (bovine) activation; purified bovine IAP, CDP-star luminescence, 30 min; stronger effect = higher value; fold of DMSO-control signal, blank-subtracted; activation factor at 20 µM; actives 0.17% (n = 200,000);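 active means activation factor of 2 or more at 20 µM, a signal rise over negative controls twice the positive control's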
# mIAP activ = mouse IAP activation; muIAP, CDP-Star luminescence, 30 min; stronger effect = higher value; 1 = vehicle-only enzyme signal, 0 = enzyme-free wells; activation factor at 10 µM; actives 0.24% (n = 330,000);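 active means activation factor of at least 2 at 20 µM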
#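 also added = chemiluminescent substrate CDP-Star | test system = mouse IAP enzyme | signal = chemiluminescence readout | compound = DMSO-dissolved test compounds | incubation = 30 min at room temperature | benchmarks = DMSO wells, no-enzyme wells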
# mIAP inh = mouse IAP inhibition; inhibition, % at 10 µM; AID 2806; actives 0.2% (n = 330,000); purified mouse IAP, CDP-Star luminescence, 30 min;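 active means inhibition of at least 40% at 10 µM in the primary screen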;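 further: plate controls were DMSO with enzyme for no effect and no enzyme wells for full effect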
# hIAP activ = human IAP activation | P09923 | purified human IAP, CDP-Star luminescence, 30 min; stronger effect = higher value; 1 = vehicle-only enzyme, 0 = enzyme-free background | activation factor at 10 µM | actives 0.16% (n = 330,000);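 active means activation factor of the enzyme at least 2-fold when tested at 20 µM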
# bIAP inh = intestinal alkaline phosphatase (bovine) inhibition | purified bovine IAP, CDP-star luminescence, 30 min | inhibition, % at 20 µM | 190,000 tested, under 10 active;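 active means over 50% inhibition of intestinal alkaline phosphatase at 20 µM in the single-dose screen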
#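 Incubation: 30 min reaction at room temperature / Material: purified bovine intestinal alkaline phosphatase (IAP) enzyme / Input: enzyme at 1/65,000,000 dilution / Dosing: 20 µM single dose / Signal: CDP-star luminescence signal / Reagent: CDP-star chemiluminescent phosphatase substrate, 30 µM final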
# mIAP inh conf = mouse IAP inhibition confirmation | shares compounds with mIAP inh | purified mouse IAP, CDP-Star luminescence, 30 min | inhibition, % at 10 µM | actives 4.7% (n = 11,000) | AID 434971;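 active means inhibition of at least 40% at 10 µM in either of the two replicates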;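 further: plate controls were DMSO wells with enzyme for no effect and buffer wells lacking enzyme for full effect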
# Starred values were filed as active, the others as inactive; i = inactive; / = no result shown.
SMILES,hIAP block,bIAP act,mIAP activ,mIAP inh,hIAP activ,bIAP inh,mIAP inh conf
O=C(N/N=C/c1ccc(OC(=O)c2ccccc2Cl)cc1)c1cc(O)cc(O)c1,-4,/,0.53,47*,1,/,61*
NC(=O)c1oc2ccccc2c1NC(=O)c1ccc([N+](=O)[O-])o1,0,/,0.97,2,1,/,/
CCN(CC)c1ccc(S(=O)(=O)N2CCOCC2)cc1NC(=O)Nc1ccccc1,-5,/,4.7*,-366,1,/,-153
NC1=NC(=O)/C(=C\c2ccco2)S1,13,/,0.25,75*,0.87,/,82*
C#CCOCCOCCOCCNc1nc(N2CCN(C(=O)CCCCCCCCCCNC(=O)Cn3cc(C[C@@H](C)O)nn3)CC2)nc(N2CCN(C(=O)CCCCCCCCCCNC(=O)[C@@H](CCSC)n3cc(CCO)nn3)CC2)n1,6,/,2.8*,-184,0.94,/,-97
O=S(=O)(c1ccc(OCc2nc3ccccc3s2)c(Cl)c1)N1CCOCC1,-14,1,0.82,18,1.1,-2,/
COc1cc(/C=C/[N+](=O)[O-])ccc1OC(=O)c1cc2ccccc2oc1=O,-16,/,0.42,58*,1.2,/,49*
Nc1nnc(CC(=O)N/N=C/c2cc([N+](=O)[O-])cc(Br)c2O)s1,-9,1.2,0.53,48*,1.1,-19,46*
COC(=O)c1ccc(NC(=O)Nc2ccc(OC)c(OC)c2)cc1,-32,1.2,1.6,-57,1.3,-22,/
O=C1c2cc(O)cc(O)c2C(=O)c2c1cc(O)c([C@@H](CO)CCO)c2O,20,/,0.76,24,0.8,/,/
COC(=O)c1[nH]c2ccc(C)cc2c1NS(=O)(=O)c1ccc(F)cc1,1,1,0.94,6,0.99,-3,/
O=C(NC1CCCC1)C(c1ccc(F)cc1)N(Cc1ccc(F)cc1)C(=O)c1ccn[nH]1 (stereo not given),-76,2.4*,2.2*,-120,1.8,-142,-105
Cc1ccc(CCNS(=O)(=O)c2c(C)nc3sccn3c2=O)cc1,11,/,0.97,3,0.89,/,/
CCC(=O)Nc1cc2c(cc1C(=O)c1ccccc1)OCCO2,7,1,0.94,6,0.93,-1,/
CC(=O)Nc1ccc(S(=O)(=O)Nc2nc3ccccc3nc2Nc2ccc(C(=O)O)c(O)c2)cc1,0,/,0.58,42*,0.99,/,50*
CCNC(=S)NNC(=O)CSc1nc2ccccc2n1C,5,/,0.91,9,0.95,/,/
N#CC1=C2SCN(c3ccc(F)cc3)CN2C(=O)CC1c1cccc(F)c1 (stereo not given),12,0.9,0.4,60*,0.88,11,59*
O=C(COc1ccc([N+](=O)[O-])cc1Cl)NCCN1C(=O)CSC1=O,3,/,1.1,-7,0.97,/,/
CCN(CC)CCNC(=O)c1ccc(NC(=O)/C=C/c2cc(OC)c(OC)c(OC)c2)cc1,-15,1.4,0.98,2,1.2,-41,/
COC(=O)c1sc2nc(-c3ccco3)ccc2c1N,6,1,0.48,52*,0.94,3,53*
Cc1cccc(NC(=O)NCCCCc2ccccc2)c1,-8,/,2.3*,-132,1.1,/,-138
O=c1ccc2cc3c([nH]c4ccc(Br)cc43)oc-2c1O,25,1,0.52,48*,0.75,2,44*
CC(=O)Oc1cc(C(=O)OCC(=O)N2CCc3ccccc3C2)cc(OC(C)=O)c1OC(C)=O,-27,/,0.55,46*,1.3,/,51*
CC(=O)N/N=C/c1cc(C)n(-c2ccc(Br)cc2)c1C,-14,1.2,1.1,-10,1.1,-16,/
C#CCOCCOCCOCCNc1nc(N2CCN(C(=O)CCCCCCCCCCNC(=O)[C@H]([C@@H](C)CC)n3cc(CCCCCN)nn3)CC2)nc(N2CCN(C(=O)CCCCCCCCCCNC(=O)[C@H]([C@@H](C)CC)n3cc(CCCCN=C(N)N)nn3)CC2)n1,-16,/,18*,i,1.2,/,i
SMILES,hIAP block,bIAP act,mIAP activ,mIAP inh,hIAP activ,bIAP inh,mIAP inh conf
CCC1CCC(NC(=O)Nc2cccc(OC)c2)CC1 (stereo not given),-19,1.1,2.2*,-120,1.2,-14,-137
C#CCOCCOCCOCCNc1nc(N2CCOCC2)nc(N2CCN(C(=O)CCCCCCCCCCNC(=O)[C@H]([C@@H](C)CC)n3cc(CCCCN=C(N)N)nn3)CC2)n1,-8,/,2.5*,-154,1.1,/,-137
CCN(CC(=O)NCc1ccc(Cl)cc1)C(=O)COc1ccc(Cl)cc1Br,-5,/,1.1,-5,1.1,/,/
COc1ccc(CNC(=S)Nc2ccccc2)cc1Cl,-6,/,1.4,-40,1.1,/,/
CCOc1ccc(CNc2ncc(-c3ccccc3)n2C)cc1,7,/,1,0,0.93,/,/
COc1ccc(CCNC(=O)c2nn(C)cc2Cl)cc1,-11,0.9,1,-1,1.1,10,/
Cc1cccc(NC(=O)NC(C)CCc2ccccc2)c1 (stereo not given),-4,1.1,2.8*,-180,1,-13,-183
Cc1ccc(SCc2nc3ccccc3n2CC(=O)Nc2ccc(Cl)cc2)cc1,-2,1.2,2.7*,-175,1,-15,-86
C#CCOCCOCCOCCNc1nc(N2CCN(C(=O)CCCCCCCCCCNC(=O)[C@H](CO)n3cc(CCCSC)nn3)CC2)nc(N2CCN(C(=O)CCCCCCCCCCNC(=O)[C@H](CCCCN)n3cc(C[C@@H](C)CC)nn3)CC2)n1,-21,/,2.3*,-130,1.2,/,-183
COC(=O)c1ccc(NC(=O)C2C3CCC(C3)C2C(=O)O)cc1 (stereo not given),-28,1,1.1,-12,1.3,5,/
CCOC(=O)c1[nH]c2ccc(F)cc2c1NC(=O)c1cc(OC)c(OC)c(OC)c1,18,0.8,0.97,3,0.82,20,/
CC(=O)Nc1cccc(N(C)S(C)(=O)=O)c1,-16,0.9,1.1,-6,1.2,8,/
Cc1cc(C)cc(NC(=O)Cn2c(-c3ccccc3Cl)nc3ccccc32)c1,-10,1.1,2.8*,-179,1.1,-13,-148
NS(=O)(=O)c1ccc2c(c1)oc(=O)c1cc(S(N)(=O)=O)ccc12,3,0.9,0.52,48*,0.97,9,57*
COc1ccc(C2Nc3ccccc3C(=O)N2O)cc1OC (stereo not given),0,1,0.96,4,1,-3,/
Cc1ccc(S(=O)(=O)/N=C2/NC(=O)/C(=C\c3cc(Br)cc(Br)c3O)S2)cc1,3,/,0.57,43*,0.97,/,49*
CCOc1cc(/C=C2/C(=O)NN(c3cccc(Cl)c3)C2=O)ccc1O,33,/,0.83,16,0.67,/,/
Brc1ccc(C2Nc3cccc4cccc(c34)N2)o1,13,0.8,0.56,44*,0.87,20,53*
O=C(NCCCc1ccccc1)Nc1ccccc1,-1,1,1.3,-35,1,2,/
